Assay [1] has as its target T1, Alpha-2B adrenergic receptor (Homo sapiens) (UniProt P18089).
T1 sequence (whole entry): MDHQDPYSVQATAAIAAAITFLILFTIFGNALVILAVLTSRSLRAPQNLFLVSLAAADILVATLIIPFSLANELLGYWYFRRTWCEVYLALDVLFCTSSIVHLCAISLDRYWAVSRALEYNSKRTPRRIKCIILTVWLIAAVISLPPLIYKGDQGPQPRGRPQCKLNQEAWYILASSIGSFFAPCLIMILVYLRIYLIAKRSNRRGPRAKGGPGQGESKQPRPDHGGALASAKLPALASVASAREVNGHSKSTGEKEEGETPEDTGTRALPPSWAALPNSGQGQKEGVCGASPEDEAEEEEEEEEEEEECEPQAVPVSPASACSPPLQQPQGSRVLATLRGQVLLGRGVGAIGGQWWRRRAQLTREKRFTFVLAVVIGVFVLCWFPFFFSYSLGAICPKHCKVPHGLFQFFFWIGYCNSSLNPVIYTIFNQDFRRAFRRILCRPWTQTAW
The assay is described as follows: Intrinsic activity at human alpha2B adrenoceptor expressed in CHO cells assessed as extracellular acidification by cytosensor microphysiometry relative to noradrenaline. Type of assay: cell-based. The method, boiled down: (§1)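 Cytosensor microphysiometry on the same CHO cell lines expressing individual human α2-AR subtypes. pEC50, pKb and intrinsic activity were derived, with ia expressed as a fraction of full agonist (-)-noradrenaline (taken as 1). ia <0.3 was scored not active. Values are mean ± SEM of three to six separate experiments.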

The target of assay [2] is T2, Alpha-2C adrenergic receptor (Homo sapiens) (UniProt P18825).
T2 sequence (whole entry): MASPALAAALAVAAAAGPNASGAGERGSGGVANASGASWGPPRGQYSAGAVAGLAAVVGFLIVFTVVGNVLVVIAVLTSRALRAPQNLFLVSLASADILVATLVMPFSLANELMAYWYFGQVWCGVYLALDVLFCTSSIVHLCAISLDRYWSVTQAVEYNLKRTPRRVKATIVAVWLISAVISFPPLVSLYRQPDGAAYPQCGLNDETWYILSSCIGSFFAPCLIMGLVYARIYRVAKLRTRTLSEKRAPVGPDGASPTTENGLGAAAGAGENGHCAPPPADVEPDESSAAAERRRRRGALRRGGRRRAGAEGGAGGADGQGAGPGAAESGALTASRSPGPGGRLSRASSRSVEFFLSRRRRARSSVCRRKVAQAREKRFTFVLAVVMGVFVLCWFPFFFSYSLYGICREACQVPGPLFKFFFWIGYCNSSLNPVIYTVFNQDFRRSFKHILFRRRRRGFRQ
The assay is described as follows: Intrinsic activity at human Alpha-2C adrenoceptor expressed in CHO cells assessed as extracellular acidification by cytosensor microphysiometry relative to noradrenaline. It is filed as cell-based. The method, boiled down:
as §1

Assay [3] concerns the target T3, Alpha-2A adrenergic receptor (Homo sapiens) (UniProt P08913).
T3 sequence (whole entry): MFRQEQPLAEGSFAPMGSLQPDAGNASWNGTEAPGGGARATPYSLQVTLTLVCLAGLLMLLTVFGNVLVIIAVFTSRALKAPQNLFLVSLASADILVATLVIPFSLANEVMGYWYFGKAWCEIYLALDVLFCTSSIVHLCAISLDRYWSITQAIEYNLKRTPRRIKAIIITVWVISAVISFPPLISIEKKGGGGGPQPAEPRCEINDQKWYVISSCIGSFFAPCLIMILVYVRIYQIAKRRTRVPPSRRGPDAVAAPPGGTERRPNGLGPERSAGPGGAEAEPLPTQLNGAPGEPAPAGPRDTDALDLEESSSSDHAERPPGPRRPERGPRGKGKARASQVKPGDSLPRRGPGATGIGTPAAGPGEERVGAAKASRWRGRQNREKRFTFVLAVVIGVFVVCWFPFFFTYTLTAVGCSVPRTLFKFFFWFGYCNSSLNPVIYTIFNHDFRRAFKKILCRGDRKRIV
The assay is described as follows: Antagonist activity at human alpha2A adrenoceptor expressed in CHO cells assessed as extracellular acidification by cytosensor microphysiometry. Type of assay: functional, cell-based. The method, boiled down:
as §1

Assay [4] concerns the target T4, Alpha-2B adrenergic receptor (Homo sapiens, UniProt P18089).
T4 sequence (P18089 whole entry): T1 sequence (whole entry)
In words: Agonist activity at human alpha2B adrenoceptor expressed in CHO cells assessed as extracellular acidification by cytosensor microphysiometry. Type of assay: functional, cell-based. Put shortly: as §1

Assay [5] concerns the target T5, Alpha-2A adrenergic receptor (Homo sapiens, UniProt P08913).
T5 sequence (P08913 whole entry): T3 sequence (whole entry)
In words: Displacement of [3H]RX821002 from human alpha2A adrenoceptor expressed in CHO cell membrane after 30 mins by liquid scintillation counting. Type of assay: cell membranes. Put shortly:
(§2)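 Competition binding against [3H]RX 821002 on membrane preparations from CHO cells, each line expressing one human α2-AR subtype (α2A, α2B or α2C); affinities reported as pKi.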
On the technique in general: Loss of bound radioactivity is the signal in a displacement assay; it reports binding, not function.

Assay [6] concerns the target T6, Alpha-2C adrenergic receptor (Homo sapiens, UniProt P18825).
T6 sequence (P18825 whole entry): T2 sequence (whole entry)
In words: Agonist activity at human Alpha-2C adrenoceptor expressed in CHO cells assessed as extracellular acidification by cytosensor microphysiometry. It is filed as functional, cell-based. The method, boiled down:
as §1

Assay [7] addresses T4, Alpha-2B adrenergic receptor. The assay is described as follows: Displacement of [3H]RX821002 from human alpha2B adrenoceptor expressed in CHO cell membrane after 30 mins by liquid scintillation counting. Type of assay: cell membranes. The method, boiled down:
as §2

Assay [8] concerns the target T6, Alpha-2C adrenergic receptor. In words: Displacement of [3H]RX821002 from human Alpha-2C adrenoceptor expressed in CHO cell membrane after 30 mins by liquid scintillation counting. Type of assay: cell membranes. Put shortly: as §2

Take `NC[C@H](O)c1ccc(O)c(O)c1`: the Intrinsic activity in assay [1] and in assay [2] was 1 each time.
As a reminder, the pKb is the Kb on a negative log10 scale, so that one unit is a factor of ten. The term EC50 denotes the midpoint of the concentration-response curve. As a reminder, the Ki is the equilibrium dissociation constant of an inhibitor or competing ligand from its target. Read a high Ki as a looser hold on the target. `c1ccc(C2CC2)c(OCC2=NCCN2)c1` [CIRAZOLINE]: the pKb in assay [3] turned out to be 6.4. Besides, the Intrinsic activity in assay [1] came out at 1; in assay [2], 0.8. For the same compound, the EC50 in assay [4] was 1000 nM; in assay [6], 398 nM. Further, the Ki is 58.9 nM in assay [5], 525 nM in assay [7] and 550 nM in assay [8].

Values taken from ChEMBL document CHEMBL1156735, “Might adrenergic alpha2C-agonists/alpha2A-antagonists become novel therapeutic tools for pain treatment with morphine?” (J Med Chem, 2009).
